Screening data (PubChem)
An excerpt weighted towards active compounds, which were near 1.5% of everything screened.
Rev-erbA mod: modulates human Rev-erb alpha binding to DNA. Rev-erbα–FITC-DNA binding, fluorescence polarization, 90 min. activity, % at 10 µM. P20393. actives 0.79% (n = 370,000);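 active means activity above about 14%, limit read from the data; passing the limit was not always enough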;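 further: 0% = DMSO wells with 35 nM protein and 100% = DMSO wells with 750 nM protein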
Target sequence (P20393 whole entry, looked up): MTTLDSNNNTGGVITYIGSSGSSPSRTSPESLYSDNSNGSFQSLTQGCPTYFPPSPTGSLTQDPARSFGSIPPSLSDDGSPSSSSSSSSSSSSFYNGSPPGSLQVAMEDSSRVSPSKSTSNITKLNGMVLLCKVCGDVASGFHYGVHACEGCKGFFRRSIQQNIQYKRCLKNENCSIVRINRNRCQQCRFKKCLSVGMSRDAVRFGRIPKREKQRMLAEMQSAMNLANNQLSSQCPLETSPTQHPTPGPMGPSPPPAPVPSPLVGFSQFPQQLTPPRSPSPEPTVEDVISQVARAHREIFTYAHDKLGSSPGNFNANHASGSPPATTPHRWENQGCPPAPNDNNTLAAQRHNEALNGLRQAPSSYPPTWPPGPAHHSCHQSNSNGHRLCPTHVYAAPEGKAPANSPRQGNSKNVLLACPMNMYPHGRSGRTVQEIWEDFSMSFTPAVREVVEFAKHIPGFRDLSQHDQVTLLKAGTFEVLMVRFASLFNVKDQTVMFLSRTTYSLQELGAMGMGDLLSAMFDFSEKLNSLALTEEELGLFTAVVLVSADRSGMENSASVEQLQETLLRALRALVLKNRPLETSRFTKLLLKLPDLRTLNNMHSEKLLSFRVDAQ
NR2E3 ag-1: activates human photoreceptor nuclear receptor NR2E3; actives 0.12% (n = 320,000); inhibition of corepressor binding, % at 4.78 µM; Q9Y5X4; AID 2300; GST-NR2E3/biotin-RetCOR TR-FRET, 1536-well;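 active means percent inhibition above the cutoff of mean plus 3 SD of all tested compounds, set per screening campaign, cut at about 20% in these data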;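 further: 0% = DMSO wells and 100% = biotin wells as full block of FRET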
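System: GST-tagged NR2E3 plus biotinylated RetCOR corepressor; Amount: 1.35 nM GST-tagged NR2E3 final; Dosing: single nominal compound dose of 4.8 µM; Schedule: 5 h incubation at 4 °C; Technique: TR-FRET with europium anti-GST and streptavidin-D2, 340 nm excitation; Controls: biotin wells as high control, 0.6% DMSO wells as low control.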
PG9 binder: small molecules binding HIV-1 gp120 antibody PG9 | TR-FRET gp120-PG9 antibody binding | inhibition, % at 6.7 µM | actives 0.43% (n = 360,000) | AID 624416; in the data active means inhibition above about 8.5%
NR2E3 ag-2: human photoreceptor-specific nuclear receptor agonism | CHO-S Gal4-NCOR/VP16-NR2E3 two-hybrid, luciferase | inhibition of corepressor binding, % at 3.98 µM | actives 0.35% (n = 360,000) | AID 602229;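 active means inhibition above the mean of all tested compounds plus 3 SD, cut at about 70% in these data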;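 further: 0% = DMSO with NR2E3 transfected cells and 100% = cells lacking NR2E3 construct; higher means lower luciferase signal from less NR2E3 corepressor binding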
NR2E3 ag conf: confirmation of human NR2E3 agonists; shares compounds with NR2E3 ag-2; CHO-S mammalian two-hybrid NR2E3-NCOR, luciferase luminescence; inhibition, % at 3.98 µM; actives 51% (n = 2,300); AID 624378;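 active means average inhibition above a cutoff equal to the mean inhibition of all tested compounds plus one SD, cut at about 70% in these data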;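 further: 0% = DMSO in NR2E3 cells and 100% = DMSO in cells lacking NR2E3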
GAL4-VP16 luc: reduces GAL4-VP16 reporter signal in NR2E3 counterscreen. shares compounds with NR2E3 ag-2. CHO-S GAL4-VP16 luciferase reporter, luminescence. inhibition, % at 3.98 µM. actives 29% (n = 2,300);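 active means mean inhibition above a cutoff equal to the average over all tested compounds plus one standard deviation, cut at about 70% in these data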;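 further: luciferase from a UAS reporter driven by GAL4-VP16 transactivation; 0% = DMSO with VP16-transfected cells and 100% = DMSO with cells lacking VP16; higher means less reporter light so more repression of VP16 activity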
The depositor's hits bear a star; . = not tested or not shown.

SMILES	Rev-erbA mod	NR2E3 ag-1	PG9 binder	NR2E3 ag-2	NR2E3 ag conf	GAL4-VP16 luc
Cc1ccc2[nH]c3c(c2c1)CCCC3NC(=O)CCl (stereo not given)	.	0.5	.	87.7*	89.0*	72.5*
Cc1cc(N2CCN(c3ccccc3)CC2)nc(-n2nc(C)cc2C)n1	1.5	-1.5	2.6	81.5*	-12.7	12.2
COc1ccc(C)cc1NC(=O)NC1CC(=O)N(c2ccc3c(c2)OCCO3)C1 (stereo not given)	2.4	.	0.2	72.2*	77.8*	11.4
CCCCc1cc(=O)oc2cc(C)cc(OCC(=O)NC(Cc3ccc(Cl)cc3)C(=O)O)c12 (stereo not given)	5.9	-3.1	0.9	-17.3	.	.
Cc1ccnc(SCC(=O)Nc2sc3c(c2C#N)CCCC3)n1	-4.8	1.7	1.7	85.5*	91.8*	85.2*
O=C(NCc1ccccn1)C1Nc2ccc(C(F)(F)F)cc2C2C=CCC12 (stereo not given)	-1.2	2.0	1.1	96.5*	-8.1	20.7
Cc1ccccc1C(=O)N1CCN(c2ccc(NC(=O)CSc3ccc(Cl)cc3)cc2)CC1	2.8	1.1	-0.2	57.5	58.7	65.9
Cc1ccc(NC(=O)Cc2ccc(-c3ccccc3)cc2)nc1	1.6	0.5	-1.8	66.0	.	.
CC(=O)c1cccc(S(=O)(=O)Nc2ccc3nc(C)sc3c2)c1	-4.3	4.1	1.0	40.7	.	.
CC(C)(C)N1Cc2nnn(Cc3ccccc3)c2-c2ccccc2S1(=O)=O	0.6	.	.	.	.	.
Cn1nnnc1Sc1ncnc2scc(-c3cccc(C(F)(F)F)c3)c12	2.1	.	0.0	42.0	.	.
CCc1nc(N)nc(N)c1-c1ccc(Cl)c([N+](=O)[O-])c1	4.6	.	1.5	13.0	.	.
Cc1ccc(Cn2cc(CN3[C@H](Cc4ccccc4)COc4cc(Br)ccc4S3(=O)=O)nn2)cc1	-6.6	.	.	.	.	.
Cc1ccc(Cc2c(-c3ccc(F)cc3)nc3c(Cl)cc(C(F)(F)F)cn23)cc1	-1.7	.	-1.6	0.4	.	.
O=C(Nc1cccnc1)c1sc2cccc(F)c2c1Cl	3.5	1.2	0.2	-113.4	.	.
C=CS(=O)(=O)N(Cc1ccc(Cl)c(Cl)c1)C[C@@H](O)CO	.	.	.	52.4	17.6	20.7
N#CCc1ccc(NS(=O)(=O)c2ccc(C3CCCCC3)cc2)cc1	-3.7	5.0	-4.3	76.1*	92.3*	72.2*
COc1ccc(/C(O)=C2/C(=O)C(=O)N(CC3CCCO3)C2c2cccc(OC)c2)cc1 (stereo not given)	-0.9	12.9	1.6	-7.6	.	.
Oc1ccccc1N1CCN(C(=S)Nc2ccc(SC(F)F)cc2)CC1	6.2	-2.2	-0.5	20.3	.	.
CCCN1CCN(C(=O)c2cc(COc3ccc4ncccc4c3)on2)CC1	-3.7	1.9	-0.3	61.3	44.1	67.8
CCC1CCCCN1C(=O)c1cc(COc2ccc3ncccc3c2)on1 (stereo not given)	5.8	-4.0	-1.7	82.8*	96.4*	87.2*
COc1ccc(NC(=O)N2CCC(N(C)CCC(C)C)CC2)cc1OC	-1.9	.	.	.	.	.
NC(=S)N/N=C\c1c2ccccc2cc2ccccc12	-1.4	2.3	-3.6	-28.5	.	.
OCCCNc1nnc(-c2ccccc2)c2ccccc12	-8.6	3.8	-0.5	-58.2	.	.
CC(=O)c1ccc(NC(=O)c2cn(-c3ccccc3)nc2-c2ccncc2)cc1	1.8	1.6	0.5	13.8	.	.
SMILES	Rev-erbA mod	NR2E3 ag-1	PG9 binder	NR2E3 ag-2	NR2E3 ag conf	GAL4-VP16 luc
CCCCNC(=O)C[C@@H]1C(=O)N(Cc2ccc(OC)cc2)/C2=C/CCCCC[C@@]21C(=O)OCC	-2.8	.	.	.	.	.
Cc1ccc(S(=O)(=O)N2[C@@H](c3ccc(Cl)c(Cl)c3)C(C(=O)O)=C[C@H]2CC2CCCC2)cc1	-4.1	.	0.6	87.9*	82.2*	47.4
CCC(NC(=O)Nc1nnc(C(F)(F)F)s1)(C(F)(F)F)C(F)(F)F	-5.1	4.6	0.4	104.3*	97.3*	90.4*
Fc1ccc(C(CCCn2nnc(-c3cccnc3)n2)c2ccc(F)cc2)cc1	-4.2	-0.3	0.4	51.9	55.1	50.9
COc1ccc(CNS(=O)(=O)c2ccc(-c3cc(C)no3)cc2)cc1	-0.2	5.5	-3.6	51.1	31.1	34.4
Cc1ccc(NC(=O)c2cc(C)n(-c3ccccc3)c2C)cc1	4.8	-0.8	-3.7	59.0	36.7	-33.5
O=C(c1cc(Cl)cc(Cl)c1)N1CC[C@H]2[C@H](CCCN2Cc2ccccc2)C1	2.5	.	.	.	.	.
NC(=S)N=Nc1c(O)n(CCCl)c2ccc(Cl)cc12	-2.3	4.7	-2.6	50.0	33.3	7.4
COc1cccc(/C=N/Nc2ccc([N+](=O)[O-])cn2)c1O	-1.8	0.8	-0.1	103.2*	99.0*	93.0*
O=C(Nc1cccc(S(=O)(=O)NC2=NCCC2)c1)c1ccc(=O)[nH]c1	-6.2	3.2	1.7	-10.0	.	.
CCc1ccc(N2C=C(C(=O)OC)C(c3cccc4ccccc34)C(C#N)=C2N)cc1 (stereo not given)	-1.5	.	-1.3	.	.	.
COc1ccc(CN(C)Cc2nc(Cc3cccc(F)c3)no2)c2cccnc12	-3.5	3.4	-1.8	80.4*	92.4*	80.7*
CCN(CC)c1ccc(/C=C/c2ccc3ccc(OC)cc3[n+]2CC)cc1	-2.2	-5.5	-34.2	64.4	97.5*	76.8*
CC(C)(C)C(=O)O[C@@H]1CCC[C@@]2(C(=O)N(Cc3ccccc3)c3ccccc32)[C@H]1NC(=O)CCc1ccccc1	7.0	.	.	.	.	.
O=C(Nc1c(-c2ccc(C(F)(F)F)cc2)nc2ncccn12)C1CC1	-3.1	.	.	.	.	.
COc1ccc(CNc2ncnc3c2[nH]c2ccccc23)cc1	-0.3	0.8	-1.5	57.0	89.3*	72.4*
C[C@H]1CC2C3CCC4=CC(=O)C=C[C@]4(C)[C@@]3(F)[C@@H](O)C[C@]2(C)[C@@]1(O)C(=O)COP(=O)(O)O (stereo not given in full)	-4.2	.	.	.	.	.
c1cc(CNc2ccc3c(c2)OCCO3)ccn1	-5.6	-3.8	-1.1	61.7	-3.7	-2.4
COc1ccc(N2CCN(C(=O)c3ccc(NS(=O)(=O)c4cccc(F)c4)cc3)CC2)cc1	1.4	-1.6	0.1	18.5	.	.
COC(=O)[C@H](CC(C)C)N1Cc2nnn(CC3CCCCC3)c2-c2ccccc2S1(=O)=O	-8.6	.	.	.	.	.
CC(=O)N1c2ccc(S(=O)(=O)N3CCC(C(=O)Nc4cccc(Cl)c4)CC3)cc2CC1C (stereo not given)	4.7	2.5	-0.9	78.0*	74.0*	52.4
O=C1NC(=O)/C(=C/c2ccccc2OCc2ccccc2)S1	-8.9	4.5	-0.3	51.0	57.4	45.2
CCN(Cc1cccs1)c1ncnc2ccc(-c3ccc4c(c3)OCO4)cc12	3.7	.	.	.	.	.
COC(=O)[C@]12C[C@H](CC(=O)N3CCCC3)C(=O)N(Cc3ccc(Cl)cc3Cl)C1=C[C@H](C(C)C)O[C@@H]2C1CC1	-3.1	.	.	.	.	.
Cc1cc(C)nc(-n2nc(C)cc2Nc2ccccc2)n1	-2.4	-2.7	1.3	111.5*	11.8	5.7
C=CCN1[C@@H](C)COc2cccc(N3CCCC3)c2S1(=O)=O	-1.5	.	.	.	.	.
CCSc1nc2sc3c(c2c(=O)[nH]1)CC(C)(CC)OC3 (stereo not given)	-1.5	-3.4	-0.4	8.0	.	.
